According to ChEMBL document CHEMBL1156789, “Design and synthesis of 5,5'-disubstituted aminohydantoins as potent and selective human beta-secretase (BACE1) inhibitors” (J Med Chem, 2010):

Experiments:
[1] = molecular target: T1, Beta-secretase 2 (Homo sapiens, UniProt Q9Y5Z0); experiment: Inhibition of human BACE2 by FRET based peptide cleavage assay
T1 sequence (Q9Y5Z0 whole entry): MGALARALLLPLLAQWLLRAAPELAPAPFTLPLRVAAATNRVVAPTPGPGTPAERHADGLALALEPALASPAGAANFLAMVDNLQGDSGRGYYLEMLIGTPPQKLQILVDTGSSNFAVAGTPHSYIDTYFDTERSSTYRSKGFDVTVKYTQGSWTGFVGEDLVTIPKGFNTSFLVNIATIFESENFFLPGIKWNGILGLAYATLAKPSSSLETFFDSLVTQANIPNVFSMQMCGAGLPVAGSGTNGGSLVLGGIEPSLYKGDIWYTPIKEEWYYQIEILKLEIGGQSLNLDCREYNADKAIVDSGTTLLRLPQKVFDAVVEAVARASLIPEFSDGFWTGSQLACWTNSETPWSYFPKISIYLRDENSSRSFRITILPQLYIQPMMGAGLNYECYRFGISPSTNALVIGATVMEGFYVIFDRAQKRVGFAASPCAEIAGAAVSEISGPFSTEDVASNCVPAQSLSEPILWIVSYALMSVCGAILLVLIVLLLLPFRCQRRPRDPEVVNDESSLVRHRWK

[2] = molecular target: T2, Cathepsin D (Homo sapiens, UniProt P07339); experiment: Inhibition of human cathepsin D by FRET based peptide cleavage assay
[3] = molecular target: T3, Beta-secretase 1 (Homo sapiens, UniProt P56817); experiment: Inhibition of BACE1 expressed in CHOK1 cells coexpressing human recombinant wild type APP assessed as blockade of amyloid beta production by ELISA; type: cell-based, CHO-K1
[4] = molecular target: T3, Beta-secretase 1; experiment: Inhibition of human BACE1 by FRET based peptide cleavage assay
[5] = molecular target: T2, Cathepsin D; experiment: Inhibition of human cathepsin D at 100 uM by FRET based peptide cleavage assay
[6] = Inhibition of pepsin by FRET based peptide cleavage assay
[7] = molecular target: T4, Renin (Homo sapiens, UniProt P00797); experiment: Inhibition of human recombinant renin by FRET based peptide cleavage assay
T4 sequence (P00797 whole entry): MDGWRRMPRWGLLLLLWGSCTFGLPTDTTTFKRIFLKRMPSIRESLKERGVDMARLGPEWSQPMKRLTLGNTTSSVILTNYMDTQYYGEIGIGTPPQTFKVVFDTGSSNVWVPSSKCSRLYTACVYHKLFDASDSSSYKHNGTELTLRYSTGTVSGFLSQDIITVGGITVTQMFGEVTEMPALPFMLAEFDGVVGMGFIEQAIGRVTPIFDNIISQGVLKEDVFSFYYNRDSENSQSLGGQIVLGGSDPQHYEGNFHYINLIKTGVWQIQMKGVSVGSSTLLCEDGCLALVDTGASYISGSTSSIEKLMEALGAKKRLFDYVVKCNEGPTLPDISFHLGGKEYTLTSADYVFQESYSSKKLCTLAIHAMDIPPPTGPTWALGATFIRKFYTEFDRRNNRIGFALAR

[8] = Dissociation constant, pKa of the compound; type: physicochemical
[9] = species: Homo sapiens; experiment: Selectivity for human BACE1 over human BACE2
[10] = molecular target: T5, Beta-secretase 2 (Homo sapiens) (UniProt Q9Y5Z0); conditions: 25 uM
T5 sequence (whole entry): T1 sequence (Q9Y5Z0 whole entry)

[11] = test system: Mus musculus; experiment: Reduction in amyloid beta 40 level in Tg2576 mouse plasma at 100 mg/kg, po after 8 hrs; type: functional; design: scale not given: the % may be the effect or the level left
Method in brief: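 Tg2576 mice received a single acute oral dose. Plasma Aβ40 was measured 8 h after dosing.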

T2 sequence (P07339 65-162 limits assumed): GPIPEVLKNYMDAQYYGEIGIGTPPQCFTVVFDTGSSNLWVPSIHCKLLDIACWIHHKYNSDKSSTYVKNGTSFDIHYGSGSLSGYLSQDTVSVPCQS
T2 sequence (P07339 169-412 limits assumed): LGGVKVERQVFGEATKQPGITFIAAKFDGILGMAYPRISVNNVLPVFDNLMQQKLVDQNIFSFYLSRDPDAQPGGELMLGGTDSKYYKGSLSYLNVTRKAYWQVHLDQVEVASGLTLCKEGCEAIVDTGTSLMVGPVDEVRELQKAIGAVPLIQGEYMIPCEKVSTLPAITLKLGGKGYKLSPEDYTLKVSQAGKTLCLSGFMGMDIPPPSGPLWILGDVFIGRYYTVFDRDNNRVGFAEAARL
T3 sequence (P56817 whole entry): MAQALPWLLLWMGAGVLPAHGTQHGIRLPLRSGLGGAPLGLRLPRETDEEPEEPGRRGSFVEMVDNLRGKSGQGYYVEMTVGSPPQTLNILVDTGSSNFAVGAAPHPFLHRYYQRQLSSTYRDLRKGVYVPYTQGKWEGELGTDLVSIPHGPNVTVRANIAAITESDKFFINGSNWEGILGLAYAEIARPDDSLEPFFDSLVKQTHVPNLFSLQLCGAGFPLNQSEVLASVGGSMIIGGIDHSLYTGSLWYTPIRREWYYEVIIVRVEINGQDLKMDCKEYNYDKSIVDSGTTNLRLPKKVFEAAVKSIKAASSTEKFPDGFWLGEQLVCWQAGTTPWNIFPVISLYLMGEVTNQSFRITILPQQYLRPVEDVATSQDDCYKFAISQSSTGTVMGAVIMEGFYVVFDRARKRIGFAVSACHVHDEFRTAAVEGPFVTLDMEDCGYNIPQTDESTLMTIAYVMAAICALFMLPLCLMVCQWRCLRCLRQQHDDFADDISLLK

Row | Structure (SMILES) | IC50 [1] [µM] | IC50 [2] [µM] | EC50 [3] [µM] | IC50 [4] [µM] | other results
1 | CN1C(=O)[C@](c2ccc(OC(F)(F)F)cc2)(c2ccc(F)c(-c3cncnc3)c2)N=C1N | 9.97 | 11.6 |  |  | 
2 | CCCCOc1cc(C2(c3cccc(-c4cccnc4)c3)N=C(N)N(C)C2=O)ccc1OC (configuration not stated) | 0.17 | 8.18 | 0.67 | 0.05 | 
3 | CN1C(=O)C(c2ccccc2)(c2ccccc2)N=C1N |  |  |  |  | inhibition [5]: 36%; IC50 [6]: 11.1 µM; IC50 [7]: 9.6 µM; pKa [8]: 5.7
4 | COc1ccc(C2(c3cccc(-c4cccnc4)c3)N=C(N)N(C)C2=O)cc1Cl (configuration not stated) | 0.56 | 6.28 |  |  | 
5 | COc1cccc(C2(c3ccccc3)N=C(N)N(C)C2=O)c1 (configuration not stated) | 1.19 |  | 5.9 | 3.47 | inhibition [5]: 46%
6 | CN1C(=O)C(c2ccccc2)(c2ccc(Cl)cc2)N=C1N (configuration not stated) | 1.84 | 38.2 | 2.13 | 2.25 | 
7 | CN1C(=O)C(c2ccccc2)(C23CC4CC(CC(C4)C2)C3)N=C1N (configuration not stated) | 0.83 | 27.3 |  |  | 
8 | COc1ncccc1-c1cccc(C2(c3ccc(OC(F)(F)F)cc3)N=C(N)N(C)C2=O)c1 (configuration not stated) | 5.99 | 2.05 | 2.57 | 0.52 | 
9 | CN1C(=O)C(c2ccc(OC(F)(F)F)cc2)(c2ccc(F)c(-c3cncnc3)c2)N=C1N (configuration not stated) | 9.69 | 4.18 |  |  | 
10 | COc1ccc(C2(C34CC5CC(CC(C5)C3)C4)N=C(N)N(C)C2=O)cc1OC (configuration not stated) | 9.59 | 36.6 | 0.19 | 0.27 | Ratio IC50 [9]: 20
11 | CN1C(=O)C(c2ccc(OC(F)(F)F)cc2)(c2cccc(-c3cncnc3)c2F)N=C1N (configuration not stated) | 5.04 | 26.2 | 2.83 | 1.36 | 
12 | COc1ccc(C2(c3ccc(C#N)c(-c4cccnc4)c3)N=C(N)N(C)C2=O)cc1C (configuration not stated) | 2.32 | 2.19 | 1.75 | 0.63 | 
13 | COc1ccc(C2(c3ccc(C)c(-c4cccnc4)c3)N=C(N)N(C)C2=O)cc1C (configuration not stated) | 0.96 | 2.47 |  |  | 
14 | CCc1cc(C2(C34CC5CC(CC(C5)C3)C4)N=C(N)N(C)C2=O)ccc1OC (configuration not stated) | 4.33 | 14.1 | 0.76 | 0.28 | Ratio IC50 [9]: 20
15 | COc1ccc(C2(c3ccccc3)N=C(N)N(C)C2=O)cc1 (configuration not stated) | 1.72 |  | 3.35 | 3.1 | inhibition [5]: 3%
16 | COc1ccc(C2(c3cccc(-c4cccnc4)c3)N=C(N)N(C)C2=O)cc1C1CCCC1 (configuration not stated) | 0.96 | 1.87 |  |  | 
17 | CN1C(=O)C(c2cccc(-c3cccnc3)c2)(c2ccc3c(c2)OCO3)N=C1N (configuration not stated) | 0.54 | 21.4 |  |  | 
18 | COc1ccc([C@]2(c3ccc(F)c(-c4cccnc4F)c3)N=C(N)N(C)C2=O)cc1C | 1.64 | 2.71 |  |  | 
19 | COc1ccc([C@@]2(C34CC5CC(CC(C5)C3)C4)N=C(N)N(C)C2=O)cc1 |  | 20.8 |  |  | inhibition [10]: 50%
20 | COc1ccc([C@@]2(c3ccc(F)c(-c4cccnc4F)c3)N=C(N)N(C)C2=O)cc1C | 0.81 | 0.82 |  |  | Activity [11]: 69%
21 | CN1C(=O)C(c2ccc(OC(F)(F)F)cc2)(C23CC4CC(CC(C4)C2)C3)N=C1N (configuration not stated) | 3.87 | 6.22 |  |  | 
22 | COc1ccc(C2(c3ccc(F)c(-c4cncnc4)c3)N=C(N)N(C)C2=O)cc1C (configuration not stated) | 2.8 | 6.7 |  |  | IC50 [6]: 35.3 µM; IC50 [7]: 57.6 µM
23 | COc1ccc(C2(c3cccc(-c4cccnc4)c3)N=C(N)N(C)C2=O)cc1OC (configuration not stated) |  | 23.1 |  |  | 
24 | CN1C(=O)C(c2cccc(-c3cccnc3)c2)(c2ccc3c(c2)CCO3)N=C1N (configuration not stated) | 1.13 | 23.9 |  |  | 
25 | NC1=NC(c2ccccc2)(c2ccccc2)C(=O)N1 | 87.2 |  | 23.5 |  | inhibition [5]: 13%

Row | Structure (SMILES) | IC50 [1] [µM] | IC50 [2] [µM] | EC50 [3] [µM] | IC50 [4] [µM] | other results
26 | CN1C(=O)C(c2ccccc2)(c2cccc(Cl)c2)N=C1N (configuration not stated) | 0.42 | 69.2 | 6.97 | 2.5 | 
27 | COc1ccc(C2(c3cccc(-c4cccnc4)c3)N=C(N)N(C)C2=O)cc1OC1CCCC1 (configuration not stated) | 0.3 | 8.3 |  |  | 
28 | COc1ccc([C@]2(C34CC5CC(CC(C5)C3)C4)N=C(N)N(C)C2=O)cc1 | 0.23 | 13.4 |  |  | 
29 | CCCCOc1ccc(C2(C34CC5CC(CC(C5)C3)C4)N=C(N)N(C)C2=O)cc1 (configuration not stated) | 5.55 | 8.4 |  |  | 
30 | COc1ccc(C2(c3cccc(-c4cncnc4)c3)N=C(N)N(C)C2=O)cc1C (configuration not stated) | 1.59 | 14.3 |  |  | IC50 [6]: 33.3 µM; IC50 [7]: 42.3 µM
31 | COc1ccc(-c2cccc(C3(c4ccc(OC(F)(F)F)cc4)N=C(N)N(C)C3=O)c2)cn1 (configuration not stated) | 2.51 | 4.43 |  |  | 
32 | CCCOc1cc(C2(c3cccc(-c4cccnc4)c3)N=C(N)N(C)C2=O)ccc1OC (configuration not stated) | 0.2 | 10.1 | 0.68 | 0.05 | 
33 | CN1C(=O)[C@@](c2ccc(OC(F)(F)F)cc2)(c2ccc(F)c(-c3cncnc3)c2)N=C1N | 7.54 | 2.33 |  |  | 
34 | CN1C(=O)C(c2cccc(-c3cccnc3)c2)(c2ccc3c(c2)OCCO3)N=C1N (configuration not stated) | 0.5 | 10.9 |  |  | 
35 | COc1ccc([C@@]2(C34CC5CC(CC(C5)C3)C4)N=C(N)N(C)C2=O)cc1C | 73.6 | 13.1 |  |  | 
36 | COc1ccc(C2(c3cccc(-c4cccnc4)c3)N=C(N)N(C)C2=O)cc1OC(C)C (configuration not stated) | 1.84 | 12.2 | 0.87 | 0.06 | 
37 | CCOc1cc(C2(c3cccc(-c4cccnc4)c3)N=C(N)N(C)C2=O)ccc1OC (configuration not stated) | 0.6 | 10.3 | 0.52 | 0.05 | 
38 | COc1ccc(C2(c3cccc(-c4cccnc4F)c3)N=C(N)N(C)C2=O)cc1C (configuration not stated) |  |  | 0.11 |  | 
39 | COc1ccc([C@]2(C34CC5CC(CC(C5)C3)C4)N=C(N)N(C)C2=O)cc1C | 4.02 | 9.21 |  |  | 
40 | COc1ccc(C2(c3cccc(-c4cccnc4)c3)N=C(N)N(C)C2=O)cc1C#N (configuration not stated) | 0.55 | 7.3 | 4.5 | 0.15 | 
41 | COc1ccc(C2(C34CC5CC(CC(C5)C3)C4)N=C(N)N(C)C2=O)cc1C (configuration not stated) | 6.29 | 11.1 |  |  | IC50 [6]: 15 µM; IC50 [7]: 59.5 µM
42 | COc1ccc(C2(c3ccc(F)c(-c4cccnc4F)c3)N=C(N)N(C)C2=O)cc1C (configuration not stated) | 1.84 | 2.41 |  |  | IC50 [6]: 66.3 µM; IC50 [7]: 23.2 µM
43 | NC1=NC(c2ccccc2)(c2ccccc2)C2=NCCCN12 |  |  |  |  | pKa [8]: 7.6
44 | CCOc1ccc(C2(C34CC5CC(CC(C5)C3)C4)N=C(N)N(C)C2=O)cc1 (configuration not stated) | 2.53 | 11.5 |  |  | 
45 | CCN1C(=O)C(c2ccccc2)(c2ccccc2)N=C1N | 5.16 |  | 8.13 |  | inhibition [5]: 33%
46 | CN1C(=O)C(c2ccc(OC(F)(F)F)cc2)(c2cc(F)cc(-c3cncnc3)c2)N=C1N (configuration not stated) | 1.26 | 8.55 |  | 0.32 | IC50 [6]: 35.1 µM; IC50 [7]: 13.8 µM
47 | COc1ccc(C2(c3cccc(-c4cccnc4)c3)N=C(N)N(C)C2=O)cc1C (configuration not stated) |  |  |  |  | IC50 [6]: 19.6 µM; IC50 [7]: 93.4 µM
48 | COc1ccc(C2(c3cccc(-c4cccnc4)c3)N=C(N)N(C)C2=O)cc1C(F)(F)F (configuration not stated) | 1 | 3.51 |  |  | 
49 | COc1ccc(C2(C34CC5CC(CC(C5)C3)C4)N=C(N)N(C)C2=O)cc1 (configuration not stated) | 0.68 | 15.3 |  |  | IC50 [6]: 14.4 µM; IC50 [7]: 53.3 µM
50 | COc1ccc(C2(c3cccc(-c4cccnc4)c3)N=C(N)N(C)C2=O)cc1F (configuration not stated) | 0.52 | 5.2 | 0.42 | 0.05 | 
